Test results: publication PMC12415690 (RSC Advances, 2025)
Values after ≈ are worked out from the molar mass of the structure shown.

Assays:
S. aureus (ATCC 23235) = test: Antibacterial zone of inhibition; type: cell-based; settings: Staphylococcus aureus, ATCC23235, read-out: Zone of inhibition in mm, S. aureus (ATCC 23235)
How it was run: (§1)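 Sterilised nutrient agar, […], was seeded with 18–24 h bacterial subcultures, mixed and poured into Petri dishes. Once the agar set, 6 mm wells were cut with a sterile cork borer and filled with test compound dissolved in DMSO at 100 μg mL−1. Plates were incubated at 37 °C for 24–48 h, and inhibition zones around each well were measured in mm. Ciprofloxacin was the reference standard.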

[1] = test system: P. aeruginosa (ATCC 27853); test: Antibacterial zone of inhibition; type: cell-based; settings: Pseudomonas aeruginosa, ATCC27853, read-out: Zone of inhibition in mm, P. aeruginosa (ATCC 27853)
How it was run: as §1

E. coli (ATCC 25922) = test: Antibacterial zone of inhibition; type: cell-based; settings: Escherichia coli, ATCC25922, read-out: Zone of inhibition in mm, E. coli (ATCC 25922)
How it was run: as §1

[2] = test system: M. tuberculosis H37Rv strain (ATCC 27294); test: Antitubercular activity, microplate Alamar Blue assay; type: cell-based; settings: Mycobacterium tuberculosis, ATCC27294|H37RV, read-out: MIC μM
B. subtilis (ATCC 6051) = test: Antibacterial zone of inhibition; type: cell-based, Bacillus subtilis; settings: 100 μg mL^−1; for zone of inhibition at 100 µg/mL: Bacillus subtilis, ATCC6051, read-out: Zone of inhibition in mm, B. subtilis (ATCC 6051), Gram positive; for Zone of inhibition in mm, B. subtilis (ATCC 6051): Gram positive
How it was run: as §1

Structure (SMILES)	zone of inhibition at 100 µg/mL (S. aureus (ATCC 23235)) [mm]	zone of inhibition at 100 µg/mL [1] [mm]	zone of inhibition at 100 µg/mL (E. coli (ATCC 25922)) [mm]	MIC [2] [µM]	zone of inhibition at 100 µg/mL (B. subtilis (ATCC 6051)) [mm]	Zone of inhibition in mm, B. subtilis (ATCC 6051) (B. subtilis (ATCC 6051)) [mm]
CCOC(=O)/C=C1/SC(N/N=C/c2c(-c3ccc(OC)cc3)nc3ncccn23)=NC1=O [Compound K23, Ethyl(E)-2-(2-(2-((E)-(2-(4-methoxyphenyl)imidazo[1,2-a]pyrimidin-3-yl)methylene) hydrazineyl)-4-oxothiazol-5(4H)-ylidene)acetate]	16	18	24	111 (≈ 50 µg/mL)	–	–
CC(=O)c1sc(N/N=C/c2c(-c3ccc(Br)cc3)nc3ncccn23)nc1C [Compound K19, (E)-1-(2-(2-((2-(4-bromophenyl)imidazo[1,2-a]pyrimidin-3-yl)methylene)hydrazineyl)-4-methylthiazol-5-yl)ethan-1-one]	12	20	–	13.8 (≈ 6.27 µg/mL)	12	–
CCOC(=O)c1cnc(N/N=C/c2c(-c3ccccc3)nc3ncccn23)s1 [Compound K14, Ethyl(E)-2-(2-((2-phenylimidazo[1,2-a]pyrimidin-3-yl)methylene)hydrazineyl)thiazole-5-carboxylate]	15	15	12	31.9 (≈ 12.5 µg/mL)	14	–
CC(=O)c1sc(N/N=C/c2c(-c3ccc(Cl)cc3)nc3ncccn23)nc1C [Compound K18, (E)-1-(2-(2-((2-(4-chlorophenyl)imidazo[1,2-a]pyrimidin-3-yl)methylene)hydrazineyl)-4-methylthiazol-5-yl)ethan-1-one]	18	12	15	30.5 (≈ 12.5 µg/mL)	15 to 20	15
CCOC(=O)/C=C1/SC(N/N=C/c2c(-c3ccc(Cl)cc3)nc3ncccn23)=NC1=O [Compound K25, Ethyl(E)-2-(2-(2-((E)-(2-(4-chlorophenyl)imidazo[1,2-a]pyrimidin-3-yl)methylene) hydrazineyl)-4-oxothiazol-5(4H)-ylidene)acetate]	21	20	21	55 (≈ 25 µg/mL)	15 to 20	20
CCOC(=O)/C=C1/SC(N/N=C/c2c(-c3ccc(C)cc3)nc3ncccn23)=NC1=O [Compound K22, Ethyl(E)-2-(4-oxo-2-(2-((E)-(2-(p-tolyl)imidazo[1,2-a]pyrimidin-3-yl)methylene) hydrazineyl)thiazol-5(4H)-ylidene)acetate]	15	13	24	28.8 (≈ 12.5 µg/mL)	15 to 20	15
NC(=O)c1cnccn1 [PZA, pyrazinamide, reference compound]	–	–	–	25.3 (≈ 3.12 µg/mL)	–	–
CC(=O)c1sc(N/N=C/c2c(-c3ccc(F)cc3)nc3ncccn23)nc1C [Compound K17, (E)-1-(2-(2-((2-(4-fluorophenyl)imidazo[1,2-a]pyrimidin-3-yl)methylene)hydrazineyl)-4-methylthiazol-5-yl)ethan-1-one]	20	11	–	7.91 (≈ 3.12 µg/mL)	14	–
CCOC(=O)/C=C1/SC(N/N=C/c2c(-c3ccc(F)cc3)nc3ncccn23)=NC1=O [Compound K24, Ethyl(E)-2-(2-(2-((E)-(2-(4-fluorophenyl)imidazo[1,2-a]pyrimidin-3-yl)methylene) hydrazineyl)-4-oxothiazol-5(4H)-ylidene)acetate]	–	–	–	28.5 (≈ 12.5 µg/mL)	–	–
[H]/N=C(/N)N[C@H]1[C@H](O)[C@@H](O)[C@H](O[C@@H]2O[C@@H](C)[C@](O)(C=O)[C@H]2O[C@@H]2O[C@@H](CO)[C@H](O)[C@@H](O)[C@@H]2NC)[C@@H](N/C(N)=N\[H])[C@@H]1O [STM, streptomycin, reference compound]	–	–	–	10.7 (≈ 6.25 µg/mL)	–	–
CC(=O)c1sc(N/N=C/c2c(-c3ccc(C#N)cc3)nc3ncccn23)nc1C [Compound K20, (E)-4-(3-((2-(5-acetyl-4-methylthiazol-2-yl)hydrazineylidene)methyl)imidazo[1,2-a]pyrimidin-2-yl)benzonitrile]	17	12	14	15.6 (≈ 6.25 µg/mL)	15 to 20	15
CC(=O)c1sc(N/N=C/c2c(-c3ccccc3)nc3ncccn23)nc1C [Compound K21, (E)-1-(4-methyl-2-(2-((2-phenylimidazo[1,2-a]pyrimidin-3-yl)methylene)hydrazineyl)thiazol-5-yl)ethan-1-one]	19	–	–	33.2 (≈ 12.5 µg/mL)	13	–
CCOC(=O)/C=C1/SC(N/N=C/c2c(-c3ccc(Br)cc3)nc3ncccn23)=NC1=O [Compound K26, Ethyl(E)-2-(2-(2-((E)-(2-(4-bromophenyl)imidazo[1,2-a]pyrimidin-3-yl)methylene) hydrazineyl)-4-oxothiazol-5(4H)-ylidene)acetate]	15	–	–	50.2 (≈ 25.1 µg/mL)	15	–
CCOC(=O)c1sc(N/N=C/c2c(-c3ccc(Br)cc3)nc3ncccn23)nc1C [Compound K5, Ethyl(E)-2-(2-((2-(4-bromophenyl)imidazo[1,2-a]pyrimidin-3-yl)methylene)hydrazineyl)-4-methylthiazole-5-carboxylate]	11	13	14	12.9 (≈ 6.27 µg/mL)	13	–
CCOC(=O)c1cnc(N/N=C/c2c(-c3ccc(C)cc3)nc3ncccn23)s1 [Compound K8, Ethyl(E)-2-(2-((2-(p-tolyl)imidazo[1,2-a]pyrimidin-3-yl)methylene)hydrazineyl)thiazole-5-carboxylate]	12	19	17	7.68 (≈ 3.12 µg/mL)	–	–
CC(=O)c1sc(N/N=C/c2c(-c3ccc(C)cc3)nc3ncccn23)nc1C [Compound K15, (E)-1-(4-methyl-2-(2-((2-(p-tolyl)imidazo[1,2-a]pyrimidin-3-yl)methylene)hydrazineyl)thiazol-5-yl)ethan-1-one]	12	14	15	32 (≈ 12.5 µg/mL)	13	–
COc1ccc(-c2nc3ncccn3c2/C=N/Nc2nc(C)c(C(C)=O)s2)cc1 [Compound K16, (E)-1-(2-(2-((2-(4-methoxyphenyl)imidazo[1,2-a]pyrimidin-3-yl)methylene)hydrazineyl)-4-methylthiazol-5-yl)ethan-1-one]	18	11	–	30.8 (≈ 12.5 µg/mL)	–	–
CCOC(=O)c1sc(N/N=C/c2c(-c3ccc(C#N)cc3)nc3ncccn23)nc1C [Compound K6, Ethyl(E)-2-(2-((2-(4-cyanophenyl)imidazo[1,2-a]pyrimidin-3-yl)methylene)hydrazineyl)-4-methylthiazole-5-carboxylate]	17	15	10	29 (≈ 12.5 µg/mL)	14	–
